ChEMBL document CHEMBL2150955, “Design, synthesis and evaluation of N-(substituted benzothiazol-2-yl)amides as anticonvulsant and neuroprotective” (Eur J Med Chem, 2012)
Active and inactive are the calls of the source. The rule behind the calls is not given here.

Tests used:
Mus musculus [1] = test: CNS depressant activity in mouse assessed as immobility time at 100 mg/kg, ip measured 60 mins post dose by porsolt's swimming pool test; assay type: organism-based; parameters: dose 100 mg/kg, route intraperitoneal; details: in vivo, 1 h
In short: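 Behavioral depression was measured by Porsolt's swim test in albino mice of either sex. Immobility time (s) was recorded 24 h before as the control and again 60 min after treatment. Values are mean ± SEM of six mice, compared with Student's t test.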

Mus musculus [2] = test: Neuroprotective activity in acrylamide-intoxicated mouse assessed as reduction in brain malonaldehyde level at 50 mg/kg, ip dosed 3 days/week for 3 weeks administered 10 mins before acrylamide challenge by TBARS detection assay; assay type: functional, organism-based; parameters: dose 50 mg/kg
In short: (§1)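 Mice were given acrylamide to induce brain degeneration, with compound administered 10 min before the acrylamide. Brain MDA (lipid peroxidation) and LDH activity were measured against controls. Values are mean ± SEM of six animals, compared with Student's t test.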

Mus musculus [3] = test: Neurotoxicity in mouse assessed as minimal motor impairment at 300 mg/kg, ip after 0.5 hrs by rotarod test; assay type: toxicity, organism-based; parameters: dose 300 mg/kg, route intraperitoneal; details: in vivo
In short: (§2)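 Albino mice of either sex (25-30 g) received 30, 100 or 300 mg/kg (n = 6). Neurological deficit was assessed on the rotarod at 0.5 h and 4 h. The value recorded is the minimum dose producing neurotoxicity in half or more of the mice; 300 mg/kg is the maximum dose.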

Mus musculus [4] = test: Neuroprotective activity in acrylamide-intoxicated mouse assessed as reduction in brain LDH level at 50 mg/kg, ip dosed 3 days/week for 3 weeks administered 10 mins before acrylamide challenge by spectrophotometry; assay type: functional, organism-based; parameters: dose 50 mg/kg; in short: as §1
Mus musculus [5] = test: Anticonvulsant activity in ip dosed mouse assessed as compound concentration causing protection against subcutaneous pentylenetetrazol-induced seizures in half or more test animals after 4 hrs; assay type: functional; details: read-out: MED
In short: (§3)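 Albino mice of either sex (25-30 g), housed under standard conditions with free access to pellet diet and water. Compounds given at 30, 100 and 300 mg/kg (n = 6). MES and scPTZ seizures were read at 0.5 h and 4 h. The value recorded is the minimum dose protecting half or more of the mice; 300 mg/kg is the maximum dose.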

Mus musculus [6] = test: Anticonvulsant activity in ip dosed mouse assessed as compound concentration causing protection against maximal electroshock-induced seizures in half or more test animals after 0.5 hrs; assay type: functional; details: read-out: MED; in short: as §3
Mus musculus [7] = test: Anticonvulsant activity in ip dosed mouse assessed as compound concentration causing protection against maximal electroshock-induced seizures in half or more test animals after 4 hrs; assay type: functional; details: read-out: MED; in short: as §3
Mus musculus [8] = test: Anticonvulsant activity in ip dosed mouse assessed as compound concentration causing protection against subcutaneous pentylenetetrazol-induced seizures in half or more test animals after 0.5 hrs; assay type: functional; details: read-out: MED; in short: as §3
Mus musculus [9] = test: Neurotoxicity in mouse assessed as minimal motor impairment at 300 mg/kg, ip after 4 hrs by rotarod test; assay type: toxicity, organism-based; parameters: dose 300 mg/kg, route intraperitoneal; details: in vivo; in short: as §2
Mus musculus [10] = test: Hepatotoxicity in mouse assessed as effect on SGOT level at 30 mg/kg, po after 2 weeks relative to control; assay type: toxicity, organism-based; parameters: dose 30 mg/kg, route oral; details: in vivo, 336 h
In short: (§4)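 Serum SGOT, SGPT, alkaline phosphatase, total albumin and total protein were measured in treated mice against controls (n = 6). Data were analysed by ANOVA followed by Student's t test.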

Mus musculus [11] = test: Hepatotoxicity in mouse assessed as effect on SGPT level at 30 mg/kg/day, po dosed for 2 weeks relative to control; assay type: toxicity, organism-based; parameters: route oral; details: in vivo, 336 h; in short: as §4
Mus musculus [12] = test: Hepatotoxicity in mouse assessed as effect on alkaline phosphatase level at 30 mg/kg/day, po dosed for 2 weeks relative to control; assay type: toxicity, organism-based; parameters: route oral; details: in vivo, 336 h; in short: as §4
Mus musculus [13] = test: Hepatotoxicity in mouse assessed as effect on total albumin level at 30 mg/kg/day, po dosed for 2 weeks relative to control; assay type: toxicity, organism-based; parameters: route oral; details: in vivo, 336 h; in short: as §4
Mus musculus [14] = test: Hepatotoxicity in mouse assessed as effect on total protein level at 30 mg/kg/day, po dosed for 2 weeks relative to control; assay type: toxicity, organism-based; parameters: route oral; details: in vivo, 336 h; in short: as §4
Mus musculus [15] = test: Anticonvulsant activity in mouse assessed as protection against subcutaneous pentylenetetrazol-induced seizures at 300 mg/kg, ip after 0.5 hrs; assay type: functional, organism-based; parameters: dose 300 mg/kg; in short: as §3
Mus musculus [16] = test: Anticonvulsant activity in mouse assessed as protection against subcutaneous pentylenetetrazol-induced seizures at 300 mg/kg, ip after 4 hrs; assay type: functional, organism-based; parameters: dose 300 mg/kg; in short: as §3
Mus musculus [17] = test: Anticonvulsant activity in mouse assessed as protection against maximal electroshock-induced seizures at 300 mg/kg, ip after 0.5 hrs; assay type: functional, organism-based; parameters: dose 300 mg/kg; in short: as §3
Mus musculus [18] = test: Neurotoxicity in ip dosed mouse assessed as minimal motor impairment after 4 hrs by rotarod test; assay type: toxicity, organism-based; details: in vivo; in short: as §2
Mus musculus [19] = test: Neurotoxicity in ip dosed mouse assessed as minimal motor impairment after 0.5 hrs by rotarod test; assay type: toxicity, organism-based; details: in vivo; in short: as §2
Mus musculus [20] = test: Anticonvulsant activity in mouse assessed as protection against maximal electroshock-induced seizures at 300 mg/kg, ip after 4 hrs; assay type: functional, organism-based; parameters: dose 300 mg/kg; in short: as §3

`O=C(CCC(=O)c1ccccc1)Nc1nc2ccc(Cl)cc2s1` was tested, and the Time (Mus musculus [1]) was 134.5 s, the Activity (Mus musculus [2]) was “Active” and the Activity (Mus musculus [3]) was “Non-toxic”. For the same compound, the Activity (Mus musculus [4]) was “Active”, the minimal effective dose (Mus musculus [5]) was 300 mg/kg and the minimal effective dose (Mus musculus [6]) was 300 mg/kg. For the same compound, the minimal effective dose (Mus musculus [7]) was 300 mg/kg, the minimal effective dose (Mus musculus [8]) was 300 mg/kg and the Activity (Mus musculus [9]) was “Non-toxic”. The Activity (Mus musculus [10]) was “Non-toxic”, the Activity (Mus musculus [11]) was “Non-toxic” and the Activity (Mus musculus [12]) was “Non-toxic”. The Activity (Mus musculus [13]) was “Non-toxic” and the Activity (Mus musculus [14]) was “Non-toxic”.
`O=C(CCC(=O)c1ccccc1)Nc1nc2cc(Cl)c(F)cc2s1` was tested, and the Time (Mus musculus [1]) was 146.6 s, the Activity (Mus musculus [15]) was “inactive” and the Activity (Mus musculus [3]) was “Non-toxic”. For the same compound, the minimal effective dose (Mus musculus [6]) was 300 mg/kg, the minimal effective dose (Mus musculus [7]) was 300 mg/kg and the Activity (Mus musculus [16]) was “inactive”. The Activity (Mus musculus [9]) was “Non-toxic”.
`CC(=O)c1ccc2nc(NC(=O)CCC(=O)c3ccccc3)sc2c1` was tested, and the Time (Mus musculus [1]) was 168.3 s, the Activity (Mus musculus [15]) was “inactive” and the Activity (Mus musculus [3]) was “Non-toxic”. The minimal effective dose (Mus musculus [5]) was 300 mg/kg, the Activity (Mus musculus [17]) was “inactive” and the minimal effective dose (Mus musculus [7]) was 100 mg/kg. For the same compound, the Activity (Mus musculus [9]) was “Non-toxic”.
For `O=C(CCC(=O)c1ccccc1)Nc1nc2ccc(Br)cc2s1`, the Time (Mus musculus [1]) was 162 s, the Activity (Mus musculus [15]) was “inactive” and the Activity (Mus musculus [3]) was “Non-toxic”. For the same compound, the Activity (Mus musculus [17]) was “inactive”, the minimal effective dose (Mus musculus [7]) was 300 mg/kg and the Activity (Mus musculus [16]) was “inactive”. For the same compound, the MTC (Mus musculus [18]) was 300 mg/kg.
In the case of `CC(=O)c1ccc2nc(NC(=O)c3ccccc3C(=O)c3ccccc3)sc2c1`, the Time (Mus musculus [1]) is reported as 172.3 s, the Activity (Mus musculus [15]) is reported as “inactive” and the Activity (Mus musculus [3]) is reported as “Non-toxic”. The minimal effective dose (Mus musculus [5]) was 300 mg/kg, the Activity (Mus musculus [17]) was “inactive” and the minimal effective dose (Mus musculus [7]) was 300 mg/kg. The Activity (Mus musculus [9]) was “Non-toxic”.
`O=C(Nc1nc2cc(Cl)c(F)cc2s1)c1ccccc1C(=O)c1ccccc1` was tested, and the Time (Mus musculus [1]) was 158.1 s, the Activity (Mus musculus [15]) was “inactive” and the minimal effective dose (Mus musculus [6]) was 300 mg/kg. The minimal effective dose (Mus musculus [7]) was 300 mg/kg, the Activity (Mus musculus [16]) was “inactive” and the MTC (Mus musculus [19]) was 300 mg/kg. For the same compound, the MTC (Mus musculus [18]) was 300 mg/kg.
In the case of `O=C(Nc1nc2ccc(Br)cc2s1)c1ccccc1C(=O)c1ccccc1`, the Time (Mus musculus [1]) is reported as 179.1 s, the Activity (Mus musculus [15]) is reported as “inactive” and the minimal effective dose (Mus musculus [6]) is reported as 300 mg/kg. The Activity (Mus musculus [20]) was “inactive”, the Activity (Mus musculus [16]) was “inactive” and the MTC (Mus musculus [19]) was 300 mg/kg. For the same compound, the MTC (Mus musculus [18]) was 300 mg/kg.
`COc1ccc2nc(NC(=O)c3ccccc3C(=O)c3ccccc3)sc2c1` was tested, and the Time (Mus musculus [1]) was 177 s, the Activity (Mus musculus [3]) was “Non-toxic” and the minimal effective dose (Mus musculus [5]) was 300 mg/kg. The Activity (Mus musculus [17]) was “inactive”, the minimal effective dose (Mus musculus [7]) was 100 mg/kg and the minimal effective dose (Mus musculus [8]) was 300 mg/kg. The Activity (Mus musculus [9]) was “Non-toxic”.
In the case of `O=C(Nc1nc2ccc([N+](=O)[O-])cc2s1)c1ccccc1C(=O)c1ccccc1`, the Time (Mus musculus [1]) is reported as 154.3 s, the Activity (Mus musculus [15]) is reported as “inactive” and the minimal effective dose (Mus musculus [6]) is reported as 300 mg/kg. For the same compound, the Activity (Mus musculus [20]) was “inactive”, the Activity (Mus musculus [16]) was “inactive” and the MTC (Mus musculus [19]) was 300 mg/kg. The MTC (Mus musculus [18]) was 300 mg/kg.
